“And” between values parts separate entries of the source, which are not always exact repeats. Equal values may be shown once.
Assay: CRRL conjugation kinetics of BQ with methoxyamine by UV–vis spectroscopy
Format: physicochemical
Conditions: PBS, room temperature
Procedure, shortened: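 BQ (200 μM) was reacted with excess methoxyamine (100 mM and other concentrations) in Dulbecco's PBS at room temperature. Readings were taken in quartz cells, starting immediately after mixing. Repeated UV-vis spectra tracked BQ at 248 nm and QO at 320 nm. Both traces were fitted to pseudo-first-order exponentials to give k′, and the slope of k′ versus [methoxyamine] gave the second-order rate constant.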

O=C1C=CC(=O)C=C1 [BQ, benzoquinone]
pseudo-first-order k′ of conversion of BQ to QO (BQ 200 μM, methoxyamine 100 mM, UV–vis (248 and 320 nm)): 4.2 × 10^–3 s^–1 | second-order rate constant k for CRRL conjugation (BQ with CH3ONH2 to QO) (from plot of k′ versus [methoxyamine], UV–vis): 3.4 × 10^–2 (±6.5 × 10^–4) M^–1s^–1 and 3.41 × 10^–2 (±6.5 × 10^–4) M^–1s^–1

Source: article PMC3983135 (Bioconjugate Chemistry, 2014)
